The inhibition is how much of the control response was suppressed.

Test [1] has as its target T1, Dual specificity mitogen-activated protein kinase kinase 6 (Homo sapiens) (UniProt P52564).
T1 sequence (whole entry): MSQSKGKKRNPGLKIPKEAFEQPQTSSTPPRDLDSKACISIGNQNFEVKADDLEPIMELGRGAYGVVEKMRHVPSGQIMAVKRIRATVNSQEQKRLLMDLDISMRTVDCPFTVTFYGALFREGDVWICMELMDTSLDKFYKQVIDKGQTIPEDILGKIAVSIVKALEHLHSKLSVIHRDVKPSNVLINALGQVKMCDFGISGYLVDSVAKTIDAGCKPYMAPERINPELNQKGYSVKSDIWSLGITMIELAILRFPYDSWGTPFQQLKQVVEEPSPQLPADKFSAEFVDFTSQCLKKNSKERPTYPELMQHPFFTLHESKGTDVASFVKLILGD
The experiment in a line: Inhibition of human wild type partial length MEK6 (K36 to D344 residues) expressed in bacterial expression system at 10 uM measured by Kinomescan assay. The method in brief:
(§1)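 Kinome-wide binding scan on the scanEDGE DiscoverX platform, covering 97 kinases, each tested at a single compound concentration of 10 μM.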

Test [2] has as its system MIA PaCa-2. The experiment in a line: Antiproliferative activity against human MIA PaCa-2 cells assessed as inhibition of cell proliferation measured after 72 hrs. The format is functional, cell-based. A digest of the protocol:
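Cells (~30,000; HEK293T, or pancreatic CD18 and MiaPaCa2) exposed to DMSO or a range of inhibitor doses for 72 h, then trypsinized and counted. Counts normalized to the DMSO control. Mean ± SD; three biological replicates; one-way ANOVA.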

The target in test [3] is T1, Dual specificity mitogen-activated protein kinase kinase 6 (Homo sapiens). The experiment in a line: Inhibition of human MEK6 in human HEK293T cells assessed as inhibition of anisomycin-induced p38 MAPK phosphorylation at 100 uM measured after 5 hrs by Western blot assay. Type of test: cell-based. A digest of the protocol:
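HEK293T cells pretreated with anisomycin (3 μg/mL) for 45 min, then given inhibitor (100 μM) for 5 h. Phospho- and total p42/44 MAPK and p38 MAPK, plus MEK7, detected by Western blot with HSP90 as loading control. Blots representative of at least three biological replicates.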
A general note: In western blotting, separated proteins are transferred to a membrane and probed.

For test [4], the target named is RAF proto-oncogene serine/threonine-protein kinase (Homo sapiens) (UniProt P04049). The experiment in a line: Inhibition of wild type partial length human RAF(I330 to T640 residues) expressed in bacterial expression system at 10 uM measured by Kinomescan assay. A digest of the protocol:
as §1

Test [5] addresses Mitogen-activated protein kinase 8 (Homo sapiens) (UniProt P45983). The test is described as follows: Inhibition of wild type full length human JNK1 (M1 to Q384 residues) expressed in mammalian expression system at 10 uM measured by Kinomescan assay. A digest of the protocol:
as §1

Test [6] has as its target Serine/threonine-protein kinase B-raf (Homo sapiens) (UniProt P15056). The experiment in a line: Inhibition of wild type partial length human BRAF (S429 to E741) expressed in mammalian expression system at 10 uM measured by Kinomescan assay. A digest of the protocol:
as §1

Test [7] addresses Mitogen-activated protein kinase 10 (Homo sapiens) (UniProt P53779). The test is described as follows: Inhibition of wild type partial length human JNK3 (V28 to Q422 residues) expressed in mammalian expression system at 10 uM measured by Kinomescan assay. A digest of the protocol:
as §1

The target in test [8] is Mitogen-activated protein kinase 9 (Homo sapiens) (UniProt P45984). The test is described as follows: Inhibition of wild type full length human JNK2 (M1 to Q382 residues) expressed in mammalian expression system at 10 uM measured by Kinomescan assay. A digest of the protocol: as §1
Sequence of Mitogen-activated protein kinase 9 (Homo sapiens) (P45984 whole entry, looked up, the tested form may be a part): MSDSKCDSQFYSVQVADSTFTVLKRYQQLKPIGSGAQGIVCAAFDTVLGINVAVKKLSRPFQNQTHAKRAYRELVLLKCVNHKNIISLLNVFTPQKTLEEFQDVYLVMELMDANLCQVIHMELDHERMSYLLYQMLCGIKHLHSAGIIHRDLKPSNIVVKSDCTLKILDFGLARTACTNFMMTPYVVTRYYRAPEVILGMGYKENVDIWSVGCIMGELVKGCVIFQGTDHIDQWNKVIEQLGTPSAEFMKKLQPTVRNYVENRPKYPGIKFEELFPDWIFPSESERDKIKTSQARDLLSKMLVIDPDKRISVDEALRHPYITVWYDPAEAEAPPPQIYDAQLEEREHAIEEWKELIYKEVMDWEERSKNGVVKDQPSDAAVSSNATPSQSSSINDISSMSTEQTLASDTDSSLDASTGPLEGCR
Test [9] deals with Mitogen-activated protein kinase 3 (Homo sapiens) (UniProt P27361). The test is described as follows: Inhibition of wild type full length human ERK1 (M1 to P397 residues) expressed in bacterial expression system at 10 uM measured by Kinomescan assay. A digest of the protocol:
as §1

Active and inactive are the calls of the source. The rule behind the calls is not given here.

Sequence of Mitogen-activated protein kinase 10 (Homo sapiens) (P53779 whole entry, the tested form may be a part): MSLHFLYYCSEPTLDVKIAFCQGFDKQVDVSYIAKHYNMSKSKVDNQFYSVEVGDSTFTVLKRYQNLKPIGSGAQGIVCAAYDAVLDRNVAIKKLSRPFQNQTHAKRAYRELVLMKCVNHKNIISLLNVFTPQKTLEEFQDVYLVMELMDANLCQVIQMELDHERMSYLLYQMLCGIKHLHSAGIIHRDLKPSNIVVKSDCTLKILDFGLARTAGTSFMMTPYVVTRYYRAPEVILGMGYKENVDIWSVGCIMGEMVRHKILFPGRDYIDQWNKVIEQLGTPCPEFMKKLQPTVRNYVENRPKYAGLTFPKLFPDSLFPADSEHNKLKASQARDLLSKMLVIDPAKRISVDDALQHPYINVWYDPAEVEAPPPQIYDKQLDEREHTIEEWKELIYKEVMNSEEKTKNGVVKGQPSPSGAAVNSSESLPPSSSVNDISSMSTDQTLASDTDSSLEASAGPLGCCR
Sequence of Mitogen-activated protein kinase 8 (Homo sapiens) (P45983 whole entry, the tested form may be a part): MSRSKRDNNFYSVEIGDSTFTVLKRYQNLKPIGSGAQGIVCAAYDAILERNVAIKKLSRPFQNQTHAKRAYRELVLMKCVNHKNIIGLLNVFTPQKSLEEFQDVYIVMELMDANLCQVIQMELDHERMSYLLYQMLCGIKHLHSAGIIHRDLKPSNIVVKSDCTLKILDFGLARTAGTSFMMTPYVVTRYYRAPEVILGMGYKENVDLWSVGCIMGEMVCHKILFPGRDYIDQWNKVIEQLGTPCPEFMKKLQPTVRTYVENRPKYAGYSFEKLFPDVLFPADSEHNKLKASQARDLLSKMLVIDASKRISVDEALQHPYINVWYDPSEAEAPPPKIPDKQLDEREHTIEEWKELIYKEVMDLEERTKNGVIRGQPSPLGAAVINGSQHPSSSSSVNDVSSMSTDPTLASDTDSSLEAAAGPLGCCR
Sequence of Mitogen-activated protein kinase 3 (Homo sapiens) (P27361 whole entry, the tested form may be a part): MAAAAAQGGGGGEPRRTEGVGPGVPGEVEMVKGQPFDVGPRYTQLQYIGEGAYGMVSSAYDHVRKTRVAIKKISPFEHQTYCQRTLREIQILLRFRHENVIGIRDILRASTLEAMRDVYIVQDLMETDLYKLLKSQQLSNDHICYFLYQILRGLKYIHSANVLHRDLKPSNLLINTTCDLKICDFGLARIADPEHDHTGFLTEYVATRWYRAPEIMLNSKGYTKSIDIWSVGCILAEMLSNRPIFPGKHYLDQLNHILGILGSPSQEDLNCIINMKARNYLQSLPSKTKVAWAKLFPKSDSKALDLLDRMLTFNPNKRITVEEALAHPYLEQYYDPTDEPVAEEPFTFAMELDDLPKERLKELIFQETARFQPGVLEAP
Sequence of RAF proto-oncogene serine/threonine-protein kinase (Homo sapiens) (P04049 whole entry, the tested form may be a part): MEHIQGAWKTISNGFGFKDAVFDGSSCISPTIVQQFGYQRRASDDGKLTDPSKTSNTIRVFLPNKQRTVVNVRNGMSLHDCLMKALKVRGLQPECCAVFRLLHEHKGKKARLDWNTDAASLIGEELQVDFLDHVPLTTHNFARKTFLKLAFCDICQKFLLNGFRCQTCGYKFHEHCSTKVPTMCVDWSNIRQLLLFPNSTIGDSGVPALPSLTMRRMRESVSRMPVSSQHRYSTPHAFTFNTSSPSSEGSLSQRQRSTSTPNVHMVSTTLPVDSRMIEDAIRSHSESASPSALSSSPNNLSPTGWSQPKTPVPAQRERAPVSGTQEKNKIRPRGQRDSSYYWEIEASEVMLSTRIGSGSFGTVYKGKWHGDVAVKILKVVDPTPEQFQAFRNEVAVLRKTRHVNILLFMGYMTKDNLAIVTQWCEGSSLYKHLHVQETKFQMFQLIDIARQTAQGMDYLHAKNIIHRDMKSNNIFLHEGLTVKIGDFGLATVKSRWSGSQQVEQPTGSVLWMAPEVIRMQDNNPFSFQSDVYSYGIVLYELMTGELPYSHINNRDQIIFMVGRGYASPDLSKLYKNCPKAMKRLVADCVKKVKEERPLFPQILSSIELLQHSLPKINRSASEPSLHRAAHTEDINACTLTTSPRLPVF
Sequence of Serine/threonine-protein kinase B-raf (Homo sapiens) (P15056 whole entry): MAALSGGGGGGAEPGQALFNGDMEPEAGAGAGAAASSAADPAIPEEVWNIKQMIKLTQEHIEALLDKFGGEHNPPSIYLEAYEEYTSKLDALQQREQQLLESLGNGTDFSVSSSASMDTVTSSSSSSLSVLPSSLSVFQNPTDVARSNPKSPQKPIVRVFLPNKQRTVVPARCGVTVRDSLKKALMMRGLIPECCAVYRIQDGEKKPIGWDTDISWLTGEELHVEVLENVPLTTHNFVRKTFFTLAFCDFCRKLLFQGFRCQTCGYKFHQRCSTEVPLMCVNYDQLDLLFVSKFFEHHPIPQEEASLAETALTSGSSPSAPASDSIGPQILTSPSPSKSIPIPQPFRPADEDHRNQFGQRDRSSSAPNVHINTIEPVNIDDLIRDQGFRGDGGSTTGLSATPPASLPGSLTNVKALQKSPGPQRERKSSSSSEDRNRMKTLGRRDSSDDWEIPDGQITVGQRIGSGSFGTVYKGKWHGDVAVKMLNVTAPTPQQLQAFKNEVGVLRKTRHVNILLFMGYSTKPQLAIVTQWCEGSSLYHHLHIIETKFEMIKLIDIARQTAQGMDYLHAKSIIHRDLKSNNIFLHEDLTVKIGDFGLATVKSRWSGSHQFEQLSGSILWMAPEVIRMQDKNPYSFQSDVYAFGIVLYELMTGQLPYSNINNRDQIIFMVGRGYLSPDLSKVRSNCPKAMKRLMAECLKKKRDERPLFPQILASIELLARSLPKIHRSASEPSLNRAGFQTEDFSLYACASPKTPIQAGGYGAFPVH

`NS(=O)(=O)c1ccc(-c2n[nH]c3cc(F)ccc23)cc1` had an inhibition in test [1] of 50%. In addition, in test [2], the result was Active. Further, in test [3], the inhibition result was “inactive”.

As for `NC(=O)c1ccc(NS(=O)(=O)c2cccc(-c3n[nH]c4cc(F)ccc34)c2)cc1`, the inhibition result in [4], in test [6], in [3] and in test [9] was “inactive” each time. Besides, the inhibition entry in [5], in [7] and in test [8] was “Active” each time. Further, the inhibition in test [1] was 97%. Besides, the result in test [2] was Active.

Values taken from ChEMBL document CHEMBL4837264, “Rational Design, Optimization, and Biological Evaluation of Novel MEK4 Inhibitors against Pancreatic Adenocarcinoma” (ACS Med Chem Lett, 2021).
